In ChEMBL document CHEMBL1799919, “Design, synthesis, biological evaluation, and structure-activity relationships of substituted phenyl 4-(2-oxoimidazolidin-1-yl)benzenesulfonates as new tubulin inhibitors mimicking combretastatin A-4” (J Med Chem, 2011):
The source made the active and inactive calls. The calls are words filed in the database; no cut-off is given here.

Columns and labels:
HT-29 = assay: Antiproliferative activity against human HT-29 cells after 48 hrs by sulforhodamine B assay; assay type: functional, cell-based; details: HT-29, 48 h
M21 [1] = assay: Disruption of cytoskeleton microtubule structure of human M21 cells at 5 times IC50 after 16 hrs by indirect immunofluorescence assay; assay type: functional, cell-based
In short: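 Fixed in 3.7% formaldehyde, permeabilized with saponin, and stained with anti-β-tubulin (TUB 2.1), Alexa-488 secondary and DAPI. Microtubule structure scored by fluorescence microscopy.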

M21 [2] = assay: Antiproliferative activity against human M21 cells after 48 hrs by sulforhodamine B assay; assay type: functional, cell-based; details: M21, 48 h
M21 [3] = assay: Cell cycle arrest in human M21 cells assessed as accumulation at G2/M phase at 5 times IC50 after 24 hrs using propidium iodide staining by flow cytometric analysis (reference value: 9%); assay type: functional
MCF7 = assay: Antiproliferative activity against human MCF7 cells after 48 hrs by sulforhodamine B assay; assay type: functional, cell-based; details: MCF7, 48 h
MDA-MB-231 = assay: Displacement of N,N'-ethylenebis(iodoacetamide) from colchicine-binding site of beta-tubulin in human MDA-MB-231 cells at 1000 times IC50 preincubated for after 2 hrs before N,N'-ethylenebis(iodoacetamide) addition measured after 1.5 hrs by chemiluminescence assay; assay type: cell-based
In short: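 EBI (100 μM final) added for 1.5 h at 37 °C; controls received 0.5% DMSO. Lysates (20 μg protein) run on 10% SDS-PAGE and blotted with anti-β-tubulin (TUB 2.1). β-tubulin–EBI adduct band detected by ECL.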

M21 [4] = assay: Cell cycle arrest in human M21 cells assessed as accumulation at G0/G1 phase at 5 times IC50 after 24 hrs using propidium iodide staining by flow cytometric analysis (reference value: 61%); assay type: functional
M21 [5] = assay: Cell cycle arrest in human M21 cells assessed as accumulation at S phase at 5 times IC50 after 24 hrs using propidium iodide staining by flow cytometric analysis (reference value: 30%); assay type: functional

Row | SMILES | IC50 (HT-29) | IC50 (MCF7) | Activity (M21 [1]) | IC50 (M21 [2]) | Activity (M21 [3]) | inhibition (MDA-MB-231) | Activity (M21 [4]) | Activity (M21 [5])
1 | CCOc1ccccc1OS(=O)(=O)c1ccc(N2CCNC2=O)cc1 | 40 nM | 83 nM | Active | 24 nM | 80% | Active | 1% | 19%
2 | CN(C)c1ccc(OS(=O)(=O)c2ccc(N3CCNC3=O)cc2)cc1 | 430 nM | 500 nM | – | 350 nM | – | – | – | –
3 | O=C1NCCN1c1ccc(S(=O)(=O)Oc2ccncc2)cc1 | > 1000 nM | > 1000 nM | – | > 1000 nM | – | – | – | –
4 | Cc1cccc(OS(=O)(=O)c2ccc(N3CCNC3=O)cc2)c1C | 31 nM | 50 nM | Active | 17 nM | 63% | Active | 5% | 32%
5 | O=C1NCCN1c1ccc(S(=O)(=O)Oc2ccccc2[N+](=O)[O-])cc1 | 190 nM | 270 nM | – | 150 nM | – | – | – | –
6 | Cc1ccc2cccc(OS(=O)(=O)c3ccc(N4CCNC4=O)cc3)c2n1 | 180 nM | 330 nM | – | 130 nM | – | – | – | –
7 | O=C1NCCN1c1ccc(S(=O)(=O)Oc2ccc([N+](=O)[O-])cc2)cc1 | > 1000 nM | > 1000 nM | – | 570 nM | – | – | – | –
8 | Cc1ccccc1OS(=O)(=O)c1ccc(N2CCNC2=O)cc1 | 33 nM | 30 nM | Active | 26 nM | 74% | Active | 11% | 15%
9 | O=C1NCCN1c1ccc(S(=O)(=O)Oc2ccccn2)cc1 | 480 nM | 770 nM | – | 290 nM | – | – | – | –
10 | CCCOc1ccc(OS(=O)(=O)c2ccc(N3CCNC3=O)cc2)cc1 | 110 nM | 140 nM | Active | 96 nM | 94% | Active | 0% | 6%
11 | Cc1ccc(OS(=O)(=O)c2ccc(N3CCCNC3=O)cc2)c(C)c1 | > 1000 nM | > 1000 nM | – | > 1000 nM | – | – | – | –
12 | Nc1ccc(OS(=O)(=O)c2ccc(N3CCNC3=O)cc2)cc1 | > 1000 nM | > 1000 nM | – | 920 nM | – | – | – | –
13 | CCc1ccc(OS(=O)(=O)c2ccc(N3CCNC3=O)cc2)cc1 | 150 nM | 190 nM | – | 120 nM | – | – | – | –
14 | CC(C)(C)[Si](C)(C)Oc1ccc(OS(=O)(=O)c2ccc(N3CCNC3=O)cc2)cc1 | > 1000 nM | > 1000 nM | – | > 1000 nM | – | – | – | –
15 | CCOc1ccc(OS(=O)(=O)c2ccc(N3CCNC3=O)cc2)cc1 | 44 nM | 56 nM | Active | 39 nM | 75% | – | 2% | 23%
16 | CCC(C)c1ccc(OS(=O)(=O)c2ccc(N3CCNC3=O)cc2)cc1 (stereo not drawn) | 780 nM | 920 nM | – | 830 nM | – | – | – | –
17 | CCCc1ccccc1OS(=O)(=O)c1ccc(N2CCNC2=O)cc1 | 76 nM | 69 nM | Active | 61 nM | 100% | Active | 0% | 0%
18 | Cc1cccc(OS(=O)(=O)c2ccc(N3CCCNC3=O)cc2)c1 | > 1000 nM | > 1000 nM | – | > 1000 nM | – | – | – | –
19 | O=C1NCCN1c1ccc(S(=O)(=O)Oc2ccc(I)cc2)cc1 | 150 nM | 210 nM | – | 110 nM | – | – | – | –
20 | O=C1NCCN1c1ccc(S(=O)(=O)Oc2c(F)c(F)c(F)c(F)c2F)cc1 | 340 nM | 320 nM | – | 220 nM | – | – | – | –
21 | Cc1cc(OS(=O)(=O)c2ccc(N3CCNC3=O)cc2)ccc1N | 670 nM | 600 nM | – | 360 nM | – | – | – | –
22 | O=C1NCCN1c1ccc(S(=O)(=O)Oc2ccc(-n3ccnc3)cc2)cc1 | > 1000 nM | > 1000 nM | – | > 1000 nM | – | – | – | –
23 | Cc1ccccc1OS(=O)(=O)c1ccc(N2CCCNC2=O)cc1 | > 1000 nM | > 1000 nM | – | > 1000 nM | – | – | – | –
24 | O=C1NCCCN1c1ccc(S(=O)(=O)Oc2cc(Cl)c(Cl)cc2Cl)cc1 | > 1000 nM | > 1000 nM | – | > 1000 nM | – | – | – | –
25 | COc1ccccc1OS(=O)(=O)c1ccc(N2CCNC2=O)cc1 | 180 nM | 220 nM | – | 130 nM | – | – | – | –
26 | CCCCOc1ccc(OS(=O)(=O)c2ccc(N3CCNC3=O)cc2)cc1 | 540 nM | 890 nM | – | 530 nM | – | – | – | –
27 | CCCc1ccccc1OS(=O)(=O)c1ccc(N2CCCNC2=O)cc1 | > 1000 nM | > 1000 nM | – | > 1000 nM | – | – | – | –
28 | O=C1NCCN1c1ccc(S(=O)(=O)Oc2c(Cl)cc(Cl)cc2Cl)cc1 | 110 nM | 170 nM | – | 120 nM | – | – | – | –
29 | Nc1cccc(OS(=O)(=O)c2ccc(N3CCNC3=O)cc2)c1 | 1000 nM | 270 nM | – | 170 nM | – | – | – | –

More lines, main results first:

Row | IC50 (HT-29) | IC50 (MCF7) | SMILES | Activity (M21 [1]) | IC50 (M21 [2]) | Activity (M21 [3]) | inhibition (MDA-MB-231) | Activity (M21 [4]) | Activity (M21 [5])
30 | 32 nM | 47 nM | Cc1cc(C)cc(OS(=O)(=O)c2ccc(N3CCNC3=O)cc2)c1 | Active | 16 nM | 67% | Active | 7% | 26%
31 | 75 nM | 100 nM | O=C1NCCN1c1ccc(S(=O)(=O)Oc2ccc(F)c(F)c2)cc1 | Active | 47 nM | 72% | Active | 2% | 26%
32 | 70 nM | 100 nM | O=C1NCCN1c1ccc(S(=O)(=O)Oc2ccc3[nH]ccc3c2)cc1 | Active | 65 nM | 64% | Active | 19% | 17%
33 | 51 nM | 61 nM | O=C1NCCN1c1ccc(S(=O)(=O)Oc2ccccc2F)cc1 | Active | 34 nM | 48% | Active | 18% | 34%
34 | 140 nM | 180 nM | Cc1cc(OS(=O)(=O)c2ccc(N3CCNC3=O)cc2)ccc1[N+](=O)[O-] | – | 100 nM | – | – | – | –
35 | 67 nM | 88 nM | COc1ccc(OS(=O)(=O)c2ccc(N3CCNC3=O)cc2)cc1OC | Active | 45 nM | 80% | Active | 1% | 19%
36 | 42 nM | 54 nM | O=C1NCCN1c1ccc(S(=O)(=O)Oc2cccc(F)c2)cc1 | Active | 31 nM | 84% | Active | 7% | 9%
37 | 34 nM | 49 nM | Cc1cc(OS(=O)(=O)c2ccc(N3CCNC3=O)cc2)cc(C)c1C | Active | 15 nM | 99% | Active | 0% | 0%
38 | > 1000 nM | > 1000 nM | O=C1NCCCN1c1ccc(S(=O)(=O)Oc2c(Cl)cc(Cl)cc2Cl)cc1 | – | > 1000 nM | – | – | – | –
39 | 76 nM | 57 nM | Cc1cccc(OS(=O)(=O)c2ccc(N3CCNC3=O)cc2)c1 | Active | 54 nM | 99% | Active | 1% | 0%
40 | > 1000 nM | > 1000 nM | CCc1ccccc1OS(=O)(=O)c1ccc(N2CCCNC2=O)cc1 | – | > 1000 nM | – | – | – | –
41 | 120 nM | 150 nM | Cc1ccc(OS(=O)(=O)c2ccc(N3CCNC3=O)cc2)cc1 | Active | 93 nM | 55% | inactive | 32% | 13%
42 | > 1000 nM | > 1000 nM | O=C1NCCN1c1ccc(S(=O)(=O)Oc2ccc(O)cc2)cc1 | – | > 1000 nM | – | – | – | –
43 | > 1000 nM | > 1000 nM | O=C1NCCCN1c1ccc(S(=O)(=O)Oc2ccc(Cl)cc2)cc1 | – | > 1000 nM | – | – | – | –
44 | > 1000 nM | > 1000 nM | O=C1NCCCN1c1ccc(S(=O)(=O)Oc2cccc(F)c2)cc1 | – | > 1000 nM | – | – | – | –
45 | 150 nM | 420 nM | O=C(NCCCl)Nc1cccc(CCCCCO)c1 | Active | 230 nM | 88% | – | 1% | 11%
46 | > 1000 nM | > 1000 nM | COc1cccc(OS(=O)(=O)c2ccc(N3CCCNC3=O)cc2)c1 | – | > 1000 nM | – | – | – | –
47 | > 1000 nM | > 1000 nM | O=C1NCCCN1c1ccc(S(=O)(=O)Oc2ccc(F)cc2)cc1 | – | > 1000 nM | – | – | – | –
48 | 490 nM | 730 nM | COc1cc(OS(=O)(=O)c2ccc(N3CCCNC3=O)cc2)cc(OC)c1OC | – | 240 nM | – | – | – | –
49 | 720 nM | > 1000 nM | Cc1ccc(OS(=O)(=O)c2ccc(N3CCCNC3=O)cc2)cc1 | – | > 1000 nM | – | – | – | –
50 | > 1000 nM | > 1000 nM | O=C1NCCN1c1ccc(S(=O)(=O)Oc2ccccc2)cc1 | – | > 1000 nM | – | – | – | –
